Results from ChEMBL document CHEMBL1143683, “Arylthioindole inhibitors of tubulin polymerization. 3. Biological evaluation, structure-activity relationships and molecular modeling studies” (J Med Chem, 2007).
Calls of active or inactive are those of the source. The calls are words filed in the database; no cut-off is given here.

Columns and labels:
[1] = target: Tubulin; experiment: Displacement of MTC from tubulin; format: protein-complex assay, Homo sapiens
[2] = target: Tubulin (Homo sapiens) (UniProt P68371+Q9H4B7+P0DPH7+P68366+Q13509+Q71U36+P04350+Q3ZCM7+P07437+P68363+Q9BQE3+Q6PEY2+Q13885+Q9BVA1+Q9BUF5); experiment: Inhibition of [3H]colchicine binding to tubulin at 5 uM; format: protein-complex assay
[3] = target: Tubulin; experiment: Inhibition of tubulin polymerization; format: protein-complex assay, Homo sapiens
In short: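 Tubulin at 10 µM in 0.8 M monosodium glutamate pH 6.6 with varying drug, preincubated 15 min at 30 °C, then chilled on ice. Assembly started with 0.4 mM GTP and followed as turbidity at 350 nm for 20 min at 30 °C. IC50 taken from the extent of assembly.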

[4] = test system: MCF7; experiment: Growth inhibition of human MCF7 cells after 48 hrs; format: functional, cell-based; conditions: MCF7, 48 h
[5] = test system: HeLa; experiment: Cell cycle arrest in HeLa cells assessed as accumulation of A0 sub-G1 DNA content at 10 uM after 24 hrs; format: functional, Homo sapiens
In short: (§1)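 HeLa cells in DMEM with 10% FCS, 37 °C, 5% CO2. Subconfluent cells trypsinized, seeded at 2.5 × 10⁵ cells/mL and exposed to 10 µM for 24 h (0.1% DMSO in parallel samples). Harvested either at once or after another 24 h in drug-free medium. Ethanol-fixed, stained with propidium iodide plus RNase A, ≥10 000 cells flow-analysed. Values are % of cells per phase; one typical experiment.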

[6] = test system: HeLa; experiment: Cell cycle arrest in HeLa cells assessed as accumulation at G2/M phase at 10 uM after 24 hrs; format: functional, Homo sapiens; in short: as §1
[7] = test system: HeLa; experiment: Cell cycle arrets in HeLa cells assessed as accumulation at G1 phase at 10 uM after 24 hrs; format: functional, Homo sapiens; in short: as §1
[8] = test system: HeLa; experiment: Cell cycle arrets in HeLa cells assessed as accumulation at G1 phase at 10 uM for 24 hrs with further incubation in drug free medium for 24 hrs; format: functional, Homo sapiens; in short: as §1
[9] = test system: HeLa; experiment: Cell cycle arrest in HeLa cells assessed as accumulation at S phase at 10 uM after 24 hrs with further incubation in drug free medium for 24 hrs; format: functional, Homo sapiens; in short: as §1
[10] = test system: HeLa; experiment: Cell cycle arrest in HeLa cells assessed as accumulation at G2/M phase at 10 uM after 24 hrs with furthur incubation in drug free medium for 24 hrs; format: functional, Homo sapiens; in short: as §1
[11] = test system: HeLa; experiment: Cell cycle arrest in HeLa cells assessed as accumulation at >4C phase at 10 uM after 24 hrs; format: functional, Homo sapiens; in short: as §1
[12] = test system: HeLa; experiment: Cell cycle arrest in HeLa cells assessed as accumulation of A0 sub-G1 DNA content at 10 uM after 24 hrs with further incubation in drug free medium for 24 hrs; format: functional, Homo sapiens; in short: as §1
[13] = test system: HeLa; experiment: Cell cycle arrest in HeLa cells assessed as accumulation at >4C phase at 10 uM after 24 hrs with furthur incubation in drug free medium for 24 hrs; format: functional, Homo sapiens; in short: as §1
[14] = test system: HeLa; experiment: Induction of apoptosis in HeLa cells assessed as PARP1 ceavage at 10 uM; format: functional, cell-based; conditions: Homo sapiens
In short: (§2)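 HeLa cells given 10 µM for 24 h, or 100 µM for 3 h followed by 24 h recovery. Total extracts from 2.5 × 10⁶ cells analysed by western blot with anti-PARP-1 mAb C-2-10 and an HRP anti-mouse secondary, ECL detection. PARP-1 proteolysis taken as the marker of caspase activation.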

[15] = test system: HeLa; experiment: Cell cycle arrest in HeLa cells assessed as accumulation at S phase at 10 uM after 24 hrs; format: functional, Homo sapiens; in short: as §1
[16] = test system: HeLa; experiment: Induction of apoptosis in HeLa cells assessed as PARP1 ceavage at 100 uM; format: functional, cell-based; conditions: Homo sapiens; in short: as §2

SMILES | Ka [1] [M⁻¹] | inhibition [2] [%] | IC50 [3] [µM] | IC50 [4] [µM] | also measured
COc1cc(Sc2c[nH]c3ccc([N+](=O)[O-])cc23)cc(OC)c1OC | – | – | 16 | 0.56 | –
COC(=O)c1[nH]c2ccc(Cl)cc2c1Sc1cc(OC)c(OC)c(OC)c1 | 1.3e+06 | – | – | – | –
Cc1cc(C)cc(Sc2c[nH]c3ccc(Cl)cc23)c1 | – | 33 | 9.4 | 1.2 | –
COc1ccc(-c2ccc(OC)c(=O)cc2)c(OC)c1OC | 470000 | – | – | – | –
COc1ccccc1Sc1c[nH]c2ccc(Cl)cc12 | – | – | 11 | > 2.5 | –
COC(=O)c1[nH]c2ccccc2c1Sc1cc(OC)c(OC)c(OC)c1 | 570000 | – | – | – | –
COc1ccc(/C=C\c2cc(OC)c(OC)c(OC)c2)cc1O [COMBRETASTATIN A4] | – | – | – | 0.017 | –
COc1cc(Sc2c(C)[nH]c3ccc(Cl)cc23)cc(OC)c1OC | 2.07e+06 | 59 | 2.7 | 0.082 | –
COc1cc(Sc2c(C)[nH]c3ccccc23)cc(OC)c1OC | 5.5e+06 | 61 | 6.8 | 0.046 | –
COc1cc([C@@H]2c3cc4c(cc3[C@@H](O[C@@H]3O[C@@H]5CO[C@@H](C)O[C@H]5[C@H](O)[C@H]3O)[C@H]3COC(=O)[C@H]23)OCO4)cc(OC)c1O | – | – | – | – | Activity [16]: Active
COc1ccc2[nH]c(C)c(Sc3cc(OC)c(OC)c(OC)c3)c2c1 | 6.38e+06 | 69 | 3.3 | 0.018 | –
COc1cc(Sc2c[nH]c3ccc(OCCOCc4ccccc4)cc23)cc(OC)c1OC | – | – | > 40 | 0.26 | –
COc1cc(Sc2c[nH]c3ccccc23)cc(OC)c1OC | 5.21e+06 | 68 | 2.6 | 0.034 | –

More lines, main results first:

Ka [1] [M⁻¹] | inhibition [2] [%] | IC50 [3] [µM] | IC50 [4] [µM] | SMILES | also measured
2.31e+06 | 61 | 2.7 | 0.068 | COc1cc(Sc2c[nH]c3ccc(I)cc23)cc(OC)c1OC | –
810000 | 51 | 2.6 | 0.077 | COc1cc(Sc2c[nH]c3ccc(Cl)cc23)cc(OC)c1OC | –
– | – | 19 | 1.5 | COc1cc(Sc2c[nH]c3ccc(OC(C)C)cc23)cc(OC)c1OC | –
– | – | 13 | 0.26 | COc1cc(Sc2c[nH]c3ccc(N)cc23)cc(OC)c1OC | –
2.76e+06 | 65 | 1.6 | 0.043 | COc1cc(Sc2c[nH]c3ccc(Br)cc23)cc(OC)c1OC | Activity [5]: 6.5%; Activity [6]: 56.1%; Activity [7]: 1.8%; Activity [8]: 3.5%; Activity [9]: 10.5%; Activity [10]: 53.1%; Activity [11]: 4.2%; Activity [12]: 4.5%; Activity [13]: 26%; Activity [14]: inactive; Activity [15]: 8.9%
3.05e+06 | 61 | 4.1 | 0.022 | COc1ccc2[nH]cc(Sc3cc(OC)c(OC)c(OC)c3)c2c1 | –
– | 76 | 2.1 | 0.016 | CCOc1ccc2[nH]cc(Sc3cc(OC)c(OC)c(OC)c3)c2c1 | –
1.96e+06 | 56 | 2.7 | 0.016 | COc1cc(Sc2c[nH]c3ccc(C)cc23)cc(OC)c1OC | –
– | 26 | 6.3 | 0.19 | COc1cc(Sc2c[nH]c3ccc(O)cc23)cc(OC)c1OC | –
– | 39 | 3.3 | 0.16 | COc1cc(Sc2c[nH]c3ccc(F)cc23)cc(OC)c1OC | –
– | 31 | 6.8 | 0.095 | COc1cc(Sc2c[nH]c3ccc(OCCO)cc23)cc(OC)c1OC | –
